# In ChEMBL document CHEMBL4265871, “Novel alkylated azoles as potent antifungals” (Eur J Med Chem, 2017):
# What was measured:
# Type in all cases: functional
# Aspergillus flavus = assay: Antifungal activity against Aspergillus flavus ATCC MYA-3631 incubated for 48 hrs by CLSI M38-A2 protocol based method; conditions: ATCC MYA-3631, 48 h; for MIC: read-out: MIC100
# Aspergillus nidulans = assay: Antifungal activity against Aspergillus nidulans ATCC 38163 incubated for 48 hrs by CLSI M38-A2 protocol based method; conditions: ATCC 38163, 48 h; for MIC: read-out: MIC100
# Aspergillus terreus = assay: Antifungal activity against Aspergillus terreus ATCC MYA-3633 incubated for 48 hrs by CLSI M38-A2 protocol based method; conditions: ATCC MYA-3633, 48 h; for MIC: read-out: MIC100
# Candida albicans [1] = assay: Antifungal activity against Candida albicans ATCC 64124 incubated for 48 hrs by modified CLSI M27-A3 protocol based method; conditions: ATCC 64124, 48 h
# Candida parapsilosis = assay: Antifungal activity against Candida parapsilosis ATCC 22019 incubated for 48 hrs by modified CLSI M27-A3 protocol based method; conditions: Lodderomyces parapsilosis, ATCC 22019, 48 h; for MIC: read-out: MIC100
# Procedure, shortened: (§1)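 For C. albicans ATCC 10231, C. krusei ATCC 6258 and C. parapsilosis ATCC 22019, MIC-0 was read, meaning complete growth inhibition. For azole controls, MIC-2 (50% growth inhibition) was reported instead. Caspofungin and voriconazole were tested here; other controls came from earlier work.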
# Candida albicans [2] = assay: Antifungal activity against ITC and FLC-susceptible Candida albicans ATCC MYA-2876 incubated for 48 hrs by modified CLSI M27-A3 protocol based method; conditions: ATCC MYA-2876, 48 h
# Procedure, shortened: (§2)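 Because these Candida strains show trailing growth, MIC-2 was read, meaning 50% growth inhibition. Caspofungin and voriconazole were tested here; other controls came from earlier work.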
# Candida albicans [3] = assay: Antifungal activity against ITC and FLC-resistant Candida albicans ATCC 1237 incubated for 48 hrs by modified CLSI M27-A3 protocol based method; conditions: ATCC 1237, 48 h; procedure, shortened: as §2
# Candida albicans [4] = assay: Antifungal activity against ITC and FLC-resistant Candida albicans ATCC MYA-90819 incubated for 48 hrs by modified CLSI M27-A3 protocol based method; conditions: ATCC MYA-90819, 48 h
# Candida albicans [5] = assay: Antifungal activity against ITC and FLC-resistant Candida albicans ATCC MYA-1003 incubated for 48 hrs by modified CLSI M27-A3 protocol based method; conditions: ATCC MYA-1003, 48 h; procedure, shortened: as §2
# Candida albicans [6] = assay: Antifungal activity against ITC and FLC-susceptible Candida albicans ATCC MYA-2310 incubated for 48 hrs by modified CLSI M27-A3 protocol based method; conditions: ATCC MYA-2310, 48 h
# Nakaseomyces glabratus = assay: Antifungal activity against Candida glabrata ATCC 2001 incubated for 48 hrs by modified CLSI M27-A3 protocol based method; conditions: ATCC 2001, 48 h
# Pichia kudriavzevii = assay: Antifungal activity against Candida krusei ATCC 6258 incubated for 48 hrs by modified CLSI M27-A3 protocol based method; conditions: ATCC 6258, 48 h; for MIC: read-out: MIC100; procedure, shortened: as §1
# Candida albicans [7] = assay: Antifungal activity against Candida albicans ATCC 10231 incubated for 48 hrs by modified CLSI M27-A3 protocol based method; conditions: ATCC 10231, 48 h; for MIC: read-out: MIC100; procedure, shortened: as §1
Structure (SMILES),MIC (Aspergillus flavus) [µM],MIC (Aspergillus nidulans) [µM],MIC (Aspergillus terreus) [µM],MIC50 (Candida albicans [1]) [µM],MIC (Candida parapsilosis) [µM],MIC50 (Candida albicans [2]) [µM],MIC50 (Candida albicans [3]) [µM],MIC50 (Candida albicans [4]) [µM],MIC50 (Candida albicans [5]) [µM],MIC50 (Candida albicans [6]) [µM],MIC50 (Nakaseomyces glabratus) [µM],MIC (Pichia kudriavzevii) [µM],MIC (Candida albicans [7]) [µM],also measured
CCC(O)(Cn1cncn1)c1ccc(F)cc1F (stereo unspecified),> 124,124,> 124,> 124,1.9,61.6,> 124,124,30.8,> 124,> 124,30.8,61.6,
CCCCCCC(O)(Cn1cncn1)c1cccc(Cl)c1 (stereo unspecified),> 102,12.7,> 102,102,> 102,> 102,25.3,25.3,> 102,25.3,> 102,> 102,> 102,
CCCCCCCCCCCCC(O)(Cn1cncn1)c1ccc(F)cc1F (stereo unspecified),> 79.5,1.2,9.9,> 79.5,5,19.8,19.8,> 79.5,> 79.5,19.8,2.5,> 79.5,> 79.5,
CC(O)(Cn1cncn1)c1ccc(F)cc1F (stereo unspecified),> 131,131,> 131,> 131,16.3,> 131,> 131,> 131,65.2,> 131,> 131,> 131,> 131,
CC(O)(Cn1cncn1)c1ccc(Cl)cc1Cl (stereo unspecified),> 115,7.2,> 115,> 115,0.88,28.7,> 115,7.2,> 115,> 115,14.3,14.3,> 115,
CCC(C)n1ncn(-c2ccc(N3CCN(c4ccc(OCC5COC(Cn6cncn6)(c6ccc(Cl)cc6Cl)O5)cc4)CC3)cc2)c1=O (stereo unspecified) [ITRACONAZOLE],,,,> 88.6,,11.1,44.4,44.4,44.4,44.4,11.1,,,MIC50 (Aspergillus flavus): 0.68 µM; MIC50 (Aspergillus nidulans): 0.28 µM; MIC50 (Aspergillus terreus): 1.4 µM; MIC50 (Candida parapsilosis): 0.17 µM; MIC50 (Pichia kudriavzevii): 0.68 µM; MIC50 (Candida albicans [7]): 0.71 µM
CCCCCCC(O)(Cn1cncn1)c1cccc(F)c1 (stereo unspecified),> 107,13.4,107,> 107,6.7,6.7,3.3,6.7,107,6.7,26.8,13.4,> 107,
CCC(O)(Cn1cncn1)c1ccc(Cl)cc1Cl (stereo unspecified),54.5,27.3,13.6,> 109,< 0.1,3.4,3.4,0.84,6.8,3.4,13.6,3.4,13.6,
CCCCCC(O)(Cn1cncn1)c1cccc(Cl)c1 (stereo unspecified),13.3,0.2,1.6,106,> 106,> 106,6.6,13.3,> 106,6.6,> 106,> 106,> 106,
CCCC(O)(Cn1cncn1)c1ccc(F)cc1F (stereo unspecified),> 117,29.2,58.4,117,0.22,58.4,117,58.4,14.6,29.2,> 117,0.22,14.6,
CC[C@H](C)C[C@H](C)CCCCCCCCC(=O)N[C@H]1C[C@@H](O)[C@@H](NCCN)NC(=O)[C@@H]2[C@@H](O)CCN2C(=O)[C@H]([C@H](O)CCN)NC(=O)[C@H]([C@H](O)[C@@H](O)c2ccc(O)cc2)NC(=O)[C@@H]2C[C@@H](O)CN2C(=O)[C@H]([C@@H](C)O)NC1=O [CASPOFUNGIN],> 25.8,> 26,> 25.8,,1.6,,,,,,,0.4,0.8,MIC (Candida albicans [1]): 0.2 µM; MIC (Candida albicans [2]; read-out: MIC100): 0.05 µM; MIC (Candida albicans [3]; read-out: MIC100): 0.2 µM; MIC (Candida albicans [4]): 0.1 µM; MIC (Candida albicans [5]; read-out: MIC100): 0.4 µM; MIC (Candida albicans [6]; read-out: MIC100): 0.1 µM; MIC (Nakaseomyces glabratus): 0.05 µM
N[n+]1cnn(CC(=O)c2ccc(Cl)cc2Cl)c1,> 102,> 102,> 102,> 102,> 102,> 102,> 102,> 102,> 102,> 102,> 102,> 102,> 102,
